Results: ChEMBL document CHEMBL1649443, “Novel S-adenosylmethionine decarboxylase inhibitors for the treatment of human African trypanosomiasis” (Antimicrob Agents Chemother, 2009)
Active and inactive are the calls of the source. The calls are words filed in the database; no cut-off is given here.

What was measured:
Cytochrome P450 1A2 = molecular target: T1, Cytochrome P450 1A2 (Homo sapiens, UniProt P05177); experiment: (§1) Inhibition of human cytochrome P450 1A2
T1 sequence (P05177 whole entry): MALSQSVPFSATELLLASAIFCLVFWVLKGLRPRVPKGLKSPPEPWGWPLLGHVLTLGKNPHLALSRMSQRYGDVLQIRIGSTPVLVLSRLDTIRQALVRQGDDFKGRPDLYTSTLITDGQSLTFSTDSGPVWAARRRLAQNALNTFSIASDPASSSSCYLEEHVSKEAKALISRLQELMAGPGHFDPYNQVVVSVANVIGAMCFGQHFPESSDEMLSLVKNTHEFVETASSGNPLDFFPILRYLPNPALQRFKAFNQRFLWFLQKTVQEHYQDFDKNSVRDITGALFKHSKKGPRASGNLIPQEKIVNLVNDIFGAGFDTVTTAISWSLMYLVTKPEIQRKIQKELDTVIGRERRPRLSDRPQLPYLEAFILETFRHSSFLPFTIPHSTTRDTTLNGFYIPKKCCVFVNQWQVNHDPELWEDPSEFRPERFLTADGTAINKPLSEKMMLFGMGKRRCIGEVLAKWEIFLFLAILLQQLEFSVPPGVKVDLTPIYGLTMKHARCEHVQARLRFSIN

[1] = Cmax in mouse blood at 50 mg/kg, ip administered as single dose; format: ADME, organism-based; design: dose 50 mg/kg, route intraperitoneal
[2] = tested on: Trypanosoma brucei brucei; experiment: Antiparasitic activity against Trypanosoma brucei brucei STIB 795 infected in mouse assessed as mean survival days at 50 mg/kg, ip qd for 4 days administered on 3rd day of infection (reference value: 6.75 days); format: functional; settings: route intraperitoneal
[3] = Cmax in mouse brain at 50 mg/kg, ip administered as single dose; format: ADME, organism-based; design: dose 50 mg/kg, route intraperitoneal
[4] = Partition coefficient in RBCs; format: ADME, cell-based; settings: erythrocyte
Cytochrome P450 2C9 = Cytochrome P450 2C9 (Homo sapiens, UniProt P11712); experiment: (§2) Inhibition of human cytochrome P450 2C9
Sequence of Cytochrome P450 2C9 (P11712 whole entry): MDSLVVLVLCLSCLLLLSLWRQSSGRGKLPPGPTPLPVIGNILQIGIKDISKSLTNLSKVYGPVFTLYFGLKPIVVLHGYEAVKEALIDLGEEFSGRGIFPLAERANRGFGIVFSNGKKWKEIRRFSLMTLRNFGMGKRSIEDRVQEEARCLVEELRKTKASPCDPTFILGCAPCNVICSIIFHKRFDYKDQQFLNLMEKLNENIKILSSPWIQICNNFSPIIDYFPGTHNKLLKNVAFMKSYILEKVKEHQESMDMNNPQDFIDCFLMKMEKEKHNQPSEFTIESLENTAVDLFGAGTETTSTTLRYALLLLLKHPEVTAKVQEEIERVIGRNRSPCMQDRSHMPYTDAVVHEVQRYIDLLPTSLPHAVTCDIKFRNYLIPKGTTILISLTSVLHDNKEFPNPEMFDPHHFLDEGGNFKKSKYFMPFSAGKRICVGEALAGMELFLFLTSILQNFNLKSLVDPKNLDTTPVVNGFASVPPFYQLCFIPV

Cytochrome P450 2C19 = Cytochrome P450 2C19 (Homo sapiens, UniProt P33261); experiment: (§3) Inhibition of human cytochrome P450 2C19
Sequence of Cytochrome P450 2C19 (P33261 whole entry): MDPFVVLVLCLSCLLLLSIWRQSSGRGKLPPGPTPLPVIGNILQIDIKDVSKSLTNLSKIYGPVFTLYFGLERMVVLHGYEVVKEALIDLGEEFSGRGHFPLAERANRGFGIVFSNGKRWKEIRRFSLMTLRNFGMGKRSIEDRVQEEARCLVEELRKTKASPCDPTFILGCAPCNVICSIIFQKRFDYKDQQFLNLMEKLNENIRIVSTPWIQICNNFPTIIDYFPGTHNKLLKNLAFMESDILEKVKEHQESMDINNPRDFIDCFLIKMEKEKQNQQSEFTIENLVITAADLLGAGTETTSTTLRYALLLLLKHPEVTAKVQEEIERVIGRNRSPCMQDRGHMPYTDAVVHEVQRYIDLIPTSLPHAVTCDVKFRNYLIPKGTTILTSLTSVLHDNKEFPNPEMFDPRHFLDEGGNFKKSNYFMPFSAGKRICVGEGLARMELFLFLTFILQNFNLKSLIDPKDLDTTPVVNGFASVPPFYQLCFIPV

[5] = Half life in mouse at 50 mg/kg, ip administered as single dose; format: ADME, organism-based; design: dose 50 mg/kg, route intraperitoneal; settings: in vivo
[6] = tested on: Trypanosoma brucei brucei; experiment: Antiparasitic activity against Trypanosoma brucei brucei LAB 110 EATRO infected in mouse assessed as parasitemia cure incidence at 50 mg/kg/day, ip bid for 4 days administered on 1st day of infection and measured through day 40 post infection; format: functional, organism-based
How it was run: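 Mice, groups of five, infected i.p. on day 0 with 2.5 × 10^5 parasites; dosing from day 1 at 50 mg/kg/day i.p., given either once daily for 7 days or split twice daily for 4 days. Treatment controls got pentamidine 2 mg/kg QD i.p. for 4 days. Read-out was microscopy of ≥20 fields of wet blood smears twice weekly to day 40; cure means no parasites.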

[7] = AUC in mouse brain at 50 mg/kg, ip administered as single dose; format: ADME, organism-based; design: dose 50 mg/kg, route intraperitoneal
[8] = Metabolic stability in rat plasma assessed as compound remaining after 4 hrs; format: ADME, cell-free; settings: read-out: Stability
[9] = Kinetic solubility in phosphate-buffered saline at pH 7.4 after 16 to 24 hrs by UV spectrophotometry
Cytochrome P450 2D6 = Cytochrome P450 2D6 (Homo sapiens, UniProt P10635); experiment: (§4) Inhibition of human cytochrome P450 2D6
Sequence of Cytochrome P450 2D6 (P10635 whole entry): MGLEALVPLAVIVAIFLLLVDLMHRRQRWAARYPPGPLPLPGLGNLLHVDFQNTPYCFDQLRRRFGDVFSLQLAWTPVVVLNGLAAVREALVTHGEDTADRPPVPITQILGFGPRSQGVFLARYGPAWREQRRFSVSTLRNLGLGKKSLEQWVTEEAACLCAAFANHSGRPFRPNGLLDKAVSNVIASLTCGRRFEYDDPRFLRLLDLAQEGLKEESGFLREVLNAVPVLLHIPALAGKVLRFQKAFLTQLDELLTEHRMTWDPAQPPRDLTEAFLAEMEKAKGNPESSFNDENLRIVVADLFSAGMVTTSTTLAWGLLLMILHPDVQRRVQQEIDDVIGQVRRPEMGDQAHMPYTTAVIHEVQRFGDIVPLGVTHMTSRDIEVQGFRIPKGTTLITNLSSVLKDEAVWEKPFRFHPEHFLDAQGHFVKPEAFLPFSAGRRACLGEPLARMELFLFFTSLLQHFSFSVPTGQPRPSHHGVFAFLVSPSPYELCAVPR

[10] = Metabolic stability in human liver microsomes assessed as intrinsic clearance up to 45 mins by LC/MS/MS analysis; format: ADME, Microsome
in vivo = settings: mouse, brain, ip, 50 mg/kg
[11] = Metabolic stability in human assessed as compound remaining plasma after 4 hrs; format: ADME, cell-free; settings: read-out: Stability
[12] = Protein binding in human plasma at pH 7.4 after 4 hrs; format: ADME, cell-free; settings: read-out: PPB (converted)
[13] = tested on: Trypanosoma brucei brucei; experiment: Antiparasitic activity against Trypanosoma brucei brucei LAB 110 EATRO infected in mouse assessed as mean survival days at 50 mg/kg/day, ip bid for 4 days administered on 1st day of infection and measured through day 40 post infection; format: functional; settings: route intraperitoneal
[14] = Metabolic stability in rat liver microsomes assessed as intrinsic clearance up to 45 mins by LC/MS/MS analysis; format: ADME, Microsome
[15] = Permeability of the compound after 4 hrs by PAMPA assay; format: ADME; settings: read-out: permeability
Cytochrome P450 3A4 = Cytochrome P450 3A4 (Homo sapiens, UniProt P08684); experiment: (§5) Inhibition of human cytochrome P450 3A4
Sequence of Cytochrome P450 3A4 (P08684 whole entry): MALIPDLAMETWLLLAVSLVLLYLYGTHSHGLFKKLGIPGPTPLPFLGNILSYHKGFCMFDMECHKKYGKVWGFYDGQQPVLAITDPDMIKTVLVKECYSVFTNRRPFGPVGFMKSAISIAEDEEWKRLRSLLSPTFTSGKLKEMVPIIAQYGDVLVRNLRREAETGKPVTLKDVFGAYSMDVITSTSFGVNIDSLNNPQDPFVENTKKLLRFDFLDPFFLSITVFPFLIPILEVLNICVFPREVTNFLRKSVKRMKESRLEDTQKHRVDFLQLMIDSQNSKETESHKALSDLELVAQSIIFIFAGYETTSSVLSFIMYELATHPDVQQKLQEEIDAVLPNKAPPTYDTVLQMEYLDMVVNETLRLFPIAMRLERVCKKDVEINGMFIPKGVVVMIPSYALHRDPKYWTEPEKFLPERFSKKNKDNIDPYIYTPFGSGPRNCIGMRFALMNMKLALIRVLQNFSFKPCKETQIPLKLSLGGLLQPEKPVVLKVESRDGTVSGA

[16] = Permeability across apical to basolateral side of human Caco2 cells; format: ADME, cell-based; settings: Caco-2, read-out: permeability
[17] = tested on: Trypanosoma brucei rhodesiense; experiment: Antiparasitic activity against Trypanosoma brucei rhodesiense STIB 900 clone after 72 hrs by Alamar blue assay; format: functional, organism-based; settings: STIB 900, 72 h
[18] = AUC in mouse blood at 50 mg/kg, ip administered as single dose; format: ADME, organism-based; design: dose 50 mg/kg, route intraperitoneal
[19] = Metabolic stability in rat whole blood assessed as compound remaining; format: ADME, tissue-based
[20] = Metabolic stability in rat hepatocytes assessed as intrinsic clearance up to 45 mins by LC/MS/MS analysis; format: ADME, cell-based, Liver, Hepatocyte
[21] = Metabolic stability in human hepatocytes assessed as intrinsic clearance up to 45 mins by LC/MS/MS analysis; format: ADME, cell-based, Liver, Hepatocyte
[22] = Permeability across basolateral to apical side of human Caco2 cells; format: ADME, cell-based; settings: Caco-2, read-out: permeability
[23] = Protein binding in mouse plasma at pH 7.4 after 4 hrs; format: ADME, cell-free; settings: read-out: PPB (converted)
[24] = tested on: Trypanosoma brucei brucei; experiment: Antiparasitic activity against Trypanosoma brucei brucei LAB 110 EATRO infected in mouse assessed as mean survival days at 50 mg/kg/day, ip administered on 1st day of infection and measured through day 40 post infection; settings: route intraperitoneal
CYP1A2 = molecular target: T2, CYP1A2 (Homo sapiens, UniProt P05177); experiment: as §1; settings: human
T2 sequence (P05177 whole entry): T1 sequence (P05177 whole entry)

CYP2C9 = CYP2C9 (Homo sapiens, UniProt P11712); experiment: as §2; settings: human
Sequence of CYP2C9 (P11712 whole entry): as the sequence (P11712 whole entry) above

CYP2C19 = CYP2C19 (Homo sapiens, UniProt P33261); experiment: as §3; settings: human
Sequence of CYP2C19 (P33261 whole entry): as the sequence (P33261 whole entry) above

CYP2D6 = CYP2D6 (Homo sapiens, UniProt P10635); experiment: as §4; settings: human
Sequence of CYP2D6 (P10635 whole entry): as the sequence (P10635 whole entry) above

CYP3A4 = CYP3A4 (Homo sapiens, UniProt P08684); experiment: as §5; settings: human
Sequence of CYP3A4 (P08684 whole entry): as the sequence (P08684 whole entry) above

Row | Cmax [1] | Cmax [3] | half-life [5] | AUC [7] | solubility kinetic [9] | CLint scaled [10] | Kp (in vivo) | fraction unbound at 4 h [12] | CLint scaled [14] | IC50 [17] | AUC [18] | CLint scaled [20] | CLint scaled [21] | fraction unbound at 4 h [23] | SMILES | IC50 (Cytochrome P450 1A2) | IC50 (Cytochrome P450 2C9) | IC50 (Cytochrome P450 2C19) | IC50 (Cytochrome P450 2D6) | IC50 (Cytochrome P450 3A4) | also measured
1 | 39000 ng/mL | 110 ng/mL | 1.66 h | 400 ng·h/mL | > 51 µg/mL | < 4.2 mL/min/kg | 1.79 | 0.61 | < 11 mL/min/kg | 0.259 µM | 22100 ng·h/mL | < 11 mL/min/kg | < 4.2 mL/min/kg | 0.578 | CN(C/C=C\CN)C[C@H]1O[C@@H](n2cnc3c(N)nc(Cl)nc32)[C@H](O)[C@@H]1O | – | – | – | – | – | IC50 (CYP1A2): > 5 µM; IC50 (CYP2C9): > 5 µM; IC50 (CYP2C19): > 5 µM; IC50 (CYP2D6): > 5 µM; IC50 (CYP3A4): > 5 µM
2 | 33000 ng/mL | 30 ng/mL | 1.93 h | 140 ng·h/mL | > 47 µg/mL | < 4.2 mL/min/kg | 0.86 | 0.767 | < 11 mL/min/kg | 0.172 µM | 16300 ng·h/mL | < 11 mL/min/kg | < 4.2 mL/min/kg | 0.523 | CN(C/C=C\CN)C[C@H]1O[C@@H](n2cnc3c(N)ncnc32)[C@H](F)[C@@H]1O | > 5 µM | > 5 µM | > 5 µM | > 5 µM | > 5 µM | –

Row | SMILES | Cmax [1] | Cmax [3] | half-life [5] | AUC [7] | solubility kinetic [9] | CLint scaled [10] | Kp (in vivo) | fraction unbound at 4 h [12] | CLint scaled [14] | IC50 [17] | AUC [18] | CLint scaled [20] | CLint scaled [21] | fraction unbound at 4 h [23] | IC50 (Cytochrome P450 1A2) | IC50 (Cytochrome P450 2C9) | IC50 (Cytochrome P450 2C19) | IC50 (Cytochrome P450 2D6) | IC50 (Cytochrome P450 3A4) | also measured
3 | CN(C/C=C\CN)C[C@H]1O[C@@H](n2cnc3c(N)ncnc32)[C@H](O)[C@@H]1O | 44800 ng/mL | 80 ng/mL | 2.48 h | 360 ng·h/mL | > 47 µg/mL | < 4.2 mL/min/kg | 1.7 | 0.271 | < 11 mL/min/kg | 0.0014 µM | 20700 ng·h/mL | < 11 mL/min/kg | < 4.2 mL/min/kg | 0.302 | > 5 µM | > 5 µM | > 5 µM | > 5 µM | > 5 µM | Survival [2]: >30 days; Partition coefficient [4]: 0.28; Activity [6]: Active; remaining at 4 h [8]: 100%; remaining at 4 h [11]: 100%; Survival [13]: >40 days; Papp at 4 h [15]: 0.13 ×10⁻⁶ cm/s; Papp A→B [16]: 3.25 ×10⁻⁶ cm/s; Stability [19]: 100%; Papp B→A [22]: 2.7 ×10⁻⁶ cm/s; Survival [24]: >40 days
